Experimental data from ChEMBL document CHEMBL2057135, “Synthesis, antitubercular and antimicrobial evaluation of 3-(4-chlorophenyl)-4-substituted pyrazole derivatives” (2012).
Values after ≈ are worked out from the molar mass of the structure shown.

Experiments:
Assay type in all cases: functional
Pichia kudriavzevii = experiment: Antifungal activity against Candida krusei KCCM 11655 after 1 day; conditions: KCCM 11655, 24 h
Escherichia coli = experiment: Antibacterial activity against Escherichia coli ATCC 25922
[1] = test system: Mycobacterium tuberculosis; experiment: Antitubercular activity against Mycobacterium tuberculosis H37Rv ATCC 27294 after 7 days by BACTEC method; conditions: H37Rv ATCC 27294, 168 h
Outline: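 Screened in vitro against M. tuberculosis H37Rv in a modified BACTEC 460 radiometric system. Test compound stocks were made at 1 mg/ml in DMSO and filter-sterilised through 0.22 µm PTFE filters. MIC was read, with rifampin as the reference agent.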

Aspergillus niger = experiment: Antifungal activity against Aspergillus niger KCTC 1231 after 2 days; conditions: KCTC 1231, 48 h
Cryptococcus neoformans = experiment: Antifungal activity against Cryptococcus neoformans KCCM 50564 after 1 day; conditions: KCCM 50564, 24 h
Staphylococcus aureus = experiment: Antibacterial activity against Staphylococcus aureus ATCC 29213
Aspergillus flavus = experiment: Antifungal activity against Aspergillus flavus KCCM 11899 after 2 days; conditions: KCCM 11899, 48 h

SMILES	MIC (Pichia kudriavzevii) [µg/mL]	MIC (Escherichia coli) [µg/mL]	MIC [1] [µg/mL]	MIC (Aspergillus niger) [µg/mL]	MIC (Cryptococcus neoformans) [µg/mL]	MIC (Staphylococcus aureus) [µg/mL]	MIC (Aspergillus flavus) [µg/mL]
COc1ccc(/C=N/NC(=O)c2cc(-c3ccc(Cl)cc3)n[nH]2)cc1OC	50 (≈ 130 µM)	4 (≈ 10.4 µM)	0.37 (≈ 0.961 µM)	25 (≈ 65 µM)	12.5 (≈ 32.5 µM)	0.25 (≈ 0.65 µM)	12.5 (≈ 32.5 µM)
O=C(N/N=C/c1ccccc1)c1cc(-c2ccc(Cl)cc2)n[nH]1	12.5 (≈ 38.5 µM)	1 (≈ 3.08 µM)	> 5	50 (≈ 154 µM)	1.6 (≈ 4.93 µM)	4 (≈ 12.3 µM)	3.2 (≈ 9.85 µM)
COc1ccc(/C=N/NC(=O)c2cc(-c3ccc(Cl)cc3)n[nH]2)cc1	100 (≈ 282 µM)	0.01 (≈ 0.0282 µM)	0.85 (≈ 2.4 µM)	12.5 (≈ 35.2 µM)	50 (≈ 141 µM)	0.18 (≈ 0.507 µM)	100 (≈ 282 µM)
COc1cc(/C=N/NC(=O)c2cc(-c3ccc(Cl)cc3)n[nH]2)ccc1O	12.5 (≈ 33.7 µM)	0.017 (≈ 0.0458 µM)	0.55 (≈ 1.48 µM)	25 (≈ 67.4 µM)	1.6 (≈ 4.32 µM)	0.12 (≈ 0.324 µM)	12.5 (≈ 33.7 µM)
O=C(N/N=C/c1ccccc1O)c1cc(-c2ccc(Cl)cc2)n[nH]1	50 (≈ 147 µM)	0.015 (≈ 0.044 µM)	1.1 (≈ 3.23 µM)	100 (≈ 293 µM)	25 (≈ 73.4 µM)	0.4 (≈ 1.17 µM)	6.3 (≈ 18.5 µM)
O=C(N/N=C/c1ccc(O)cc1)c1cc(-c2ccc(Cl)cc2)n[nH]1	100 (≈ 293 µM)	0.012 (≈ 0.0352 µM)	1.1 (≈ 3.23 µM)	12.5 (≈ 36.7 µM)	50 (≈ 147 µM)	0.35 (≈ 1.03 µM)	50 (≈ 147 µM)
O=C(N/N=C/c1ccccc1[N+](=O)[O-])c1cc(-c2ccc(Cl)cc2)n[nH]1	100 (≈ 270 µM)	8 (≈ 21.6 µM)	> 5	3.2 (≈ 8.65 µM)	1.6 (≈ 4.33 µM)	8 (≈ 21.6 µM)	25 (≈ 67.6 µM)
O=C(N/N=C/c1cccc([N+](=O)[O-])c1)c1cc(-c2ccc(Cl)cc2)n[nH]1	25 (≈ 67.6 µM)	0.13 (≈ 0.352 µM)	> 5	25 (≈ 67.6 µM)	1.6 (≈ 4.33 µM)	1.5 (≈ 4.06 µM)	12.5 (≈ 33.8 µM)
O=C(N/N=C/c1ccccc1Cl)c1cc(-c2ccc(Cl)cc2)n[nH]1	12.5 (≈ 34.8 µM)	0.014 (≈ 0.039 µM)	0.36 (≈ 1 µM)	12.5 (≈ 34.8 µM)	3.2 (≈ 8.91 µM)	0.21 (≈ 0.585 µM)	25 (≈ 69.6 µM)
O=C(N/N=C/c1ccc(Cl)cc1)c1cc(-c2ccc(Cl)cc2)n[nH]1	12.5 (≈ 34.8 µM)	0.012 (≈ 0.0334 µM)	1.1 (≈ 3.06 µM)	12.5 (≈ 34.8 µM)	1.6 (≈ 4.45 µM)	0.12 (≈ 0.334 µM)	25 (≈ 69.6 µM)
O=C(NN1C(=O)[C@H](Cl)[C@H]1c1ccccc1)c1cc(-c2ccc(Cl)cc2)n[nH]1 (racemic)	100 (≈ 249 µM)	0.48 (≈ 1.2 µM)	1.25 (≈ 3.12 µM)	25 (≈ 62.3 µM)	50 (≈ 125 µM)	0.51 (≈ 1.27 µM)	100 (≈ 249 µM)
O=C(NN1C(=O)CSC1c1ccccc1)c1cc(-c2ccc(Cl)cc2)n[nH]1 (racemic)	50 (≈ 125 µM)	0.28 (≈ 0.702 µM)	3.15 (≈ 7.9 µM)	25 (≈ 62.7 µM)	12.5 (≈ 31.3 µM)	0.91 (≈ 2.28 µM)	12.5 (≈ 31.3 µM)
COc1ccc([C@@H]2[C@@H](Cl)C(=O)N2NC(=O)c2cc(-c3ccc(Cl)cc3)n[nH]2)cc1 (racemic)	12.5 (≈ 29 µM)	0.06 (≈ 0.139 µM)	1.2 (≈ 2.78 µM)	3.2 (≈ 7.42 µM)	1.6 (≈ 3.71 µM)	0.0025 (≈ 0.0058 µM)	12.5 (≈ 29 µM)
COc1ccc(C2SCC(=O)N2NC(=O)c2cc(-c3ccc(Cl)cc3)n[nH]2)cc1 (racemic)	50 (≈ 117 µM)	0.04 (≈ 0.0933 µM)	0.65 (≈ 1.52 µM)	3.2 (≈ 7.46 µM)	12.5 (≈ 29.1 µM)	0.5 (≈ 1.17 µM)	25 (≈ 58.3 µM)
COc1ccc([C@@H]2[C@@H](Cl)C(=O)N2NC(=O)c2cc(-c3ccc(Cl)cc3)n[nH]2)cc1OC (racemic)	12.5 (≈ 27.1 µM)	0.5 (≈ 1.08 µM)	1.15 (≈ 2.49 µM)	12.5 (≈ 27.1 µM)	3.2 (≈ 6.94 µM)	0.05 (≈ 0.108 µM)	6.3 (≈ 13.7 µM)
COc1ccc(C2SCC(=O)N2NC(=O)c2cc(-c3ccc(Cl)cc3)n[nH]2)cc1OC (racemic)	12.5 (≈ 27.2 µM)	0.2 (≈ 0.436 µM)	1.2 (≈ 2.61 µM)	6.3 (≈ 13.7 µM)	50 (≈ 109 µM)	0.06 (≈ 0.131 µM)	12.5 (≈ 27.2 µM)
COc1cc([C@@H]2[C@@H](Cl)C(=O)N2NC(=O)c2cc(-c3ccc(Cl)cc3)n[nH]2)ccc1O (racemic)	1.6 (≈ 3.58 µM)	0.025 (≈ 0.0559 µM)	0.6 (≈ 1.34 µM)	3.2 (≈ 7.15 µM)	12.5 (≈ 27.9 µM)	0.125 (≈ 0.279 µM)	25 (≈ 55.9 µM)
COc1cc(C2SCC(=O)N2NC(=O)c2cc(-c3ccc(Cl)cc3)n[nH]2)ccc1O (racemic)	12.5 (≈ 28.1 µM)	0.05 (≈ 0.112 µM)	0.65 (≈ 1.46 µM)	1.6 (≈ 3.6 µM)	1.6 (≈ 3.6 µM)	0.15 (≈ 0.337 µM)	12.5 (≈ 28.1 µM)

SMILES	MIC (Pichia kudriavzevii) [µg/mL]	MIC (Escherichia coli) [µg/mL]	MIC [1] [µg/mL]	MIC (Aspergillus niger) [µg/mL]	MIC (Cryptococcus neoformans) [µg/mL]	MIC (Staphylococcus aureus) [µg/mL]	MIC (Aspergillus flavus) [µg/mL]
O=C(NN1C(=O)[C@H](Cl)[C@H]1c1ccccc1O)c1cc(-c2ccc(Cl)cc2)n[nH]1 (racemic)	6.3 (≈ 15.1 µM)	0.019 (≈ 0.0455 µM)	0.35 (≈ 0.839 µM)	12.5 (≈ 30 µM)	1.6 (≈ 3.83 µM)	0.125 (≈ 0.3 µM)	12.5 (≈ 30 µM)
O=C(NN1C(=O)CSC1c1ccccc1O)c1cc(-c2ccc(Cl)cc2)n[nH]1 (racemic)	12.5 (≈ 30.1 µM)	0.028 (≈ 0.0675 µM)	0.5 (≈ 1.21 µM)	6.3 (≈ 15.2 µM)	6.3 (≈ 15.2 µM)	0.06 (≈ 0.145 µM)	12.5 (≈ 30.1 µM)
O=C(NN1C(=O)[C@H](Cl)[C@H]1c1ccc(O)cc1)c1cc(-c2ccc(Cl)cc2)n[nH]1 (racemic)	25 (≈ 59.9 µM)	0.01 (≈ 0.024 µM)	0.6 (≈ 1.44 µM)	1.6 (≈ 3.83 µM)	3.2 (≈ 7.67 µM)	0.04 (≈ 0.0959 µM)	12.5 (≈ 30 µM)
O=C(NN1C(=O)[C@H](Cl)[C@H]1c1ccccc1[N+](=O)[O-])c1cc(-c2ccc(Cl)cc2)n[nH]1 (racemic)	12.5 (≈ 28 µM)	0.5 (≈ 1.12 µM)	1.9 (≈ 4.26 µM)	100 (≈ 224 µM)	50 (≈ 112 µM)	6 (≈ 13.4 µM)	50 (≈ 112 µM)
O=C(NN1C(=O)CSC1c1ccccc1[N+](=O)[O-])c1cc(-c2ccc(Cl)cc2)n[nH]1 (racemic)	25 (≈ 56.3 µM)	0.1 (≈ 0.225 µM)	4 (≈ 9.01 µM)	50 (≈ 113 µM)	3.2 (≈ 7.21 µM)	2 (≈ 4.51 µM)	50 (≈ 113 µM)
O=C(NN1C(=O)[C@H](Cl)[C@H]1c1cccc([N+](=O)[O-])c1)c1cc(-c2ccc(Cl)cc2)n[nH]1 (racemic)	100 (≈ 224 µM)	0.33 (≈ 0.739 µM)	1.99 (≈ 4.46 µM)	12.5 (≈ 28 µM)	50 (≈ 112 µM)	1.2 (≈ 2.69 µM)	50 (≈ 112 µM)
O=C(NN1C(=O)CSC1c1cccc([N+](=O)[O-])c1)c1cc(-c2ccc(Cl)cc2)n[nH]1 (racemic)	50 (≈ 113 µM)	0.6 (≈ 1.35 µM)	2 (≈ 4.51 µM)	25 (≈ 56.3 µM)	100 (≈ 225 µM)	8 (≈ 18 µM)	100 (≈ 225 µM)
O=C(NN1C(=O)[C@H](Cl)[C@H]1c1ccccc1Cl)c1cc(-c2ccc(Cl)cc2)n[nH]1 (racemic)	1.6 (≈ 3.67 µM)	0.031 (≈ 0.0712 µM)	0.55 (≈ 1.26 µM)	12.5 (≈ 28.7 µM)	6.3 (≈ 14.5 µM)	0.034 (≈ 0.078 µM)	12.5 (≈ 28.7 µM)
O=C(NN1C(=O)CSC1c1ccccc1Cl)c1cc(-c2ccc(Cl)cc2)n[nH]1 (racemic)	12.5 (≈ 28.8 µM)	0.048 (≈ 0.111 µM)	0.5 (≈ 1.15 µM)	25 (≈ 57.7 µM)	1.6 (≈ 3.69 µM)	0.02 (≈ 0.0462 µM)	50 (≈ 115 µM)
O=C(NN1C(=O)[C@H](Cl)[C@H]1c1ccc(Cl)cc1)c1cc(-c2ccc(Cl)cc2)n[nH]1 (racemic)	6.3 (≈ 14.5 µM)	0.01 (≈ 0.023 µM)	1 (≈ 2.3 µM)	6.3 (≈ 14.5 µM)	1.6 (≈ 3.67 µM)	0.28 (≈ 0.643 µM)	12.5 (≈ 28.7 µM)
O=C(NN1C(=O)CSC1c1ccc(Cl)cc1)c1cc(-c2ccc(Cl)cc2)n[nH]1 (racemic)	25 (≈ 57.7 µM)	0.022 (≈ 0.0508 µM)	1.15 (≈ 2.65 µM)	12.5 (≈ 28.8 µM)	12.5 (≈ 28.8 µM)	0.048 (≈ 0.111 µM)	6.3 (≈ 14.5 µM)
O=C(NN1C(=O)CSC1c1ccc(O)cc1)c1cc(-c2ccc(Cl)cc2)n[nH]1 (single isomer, unassigned; (+))	50 (≈ 121 µM)	0.017 (≈ 0.041 µM)	0.39 (≈ 0.94 µM)	1.6 (≈ 3.86 µM)	1.6 (≈ 3.86 µM)	0.125 (≈ 0.301 µM)	12.5 (≈ 30.1 µM)
O=C(O)c1cn(C2CC2)c2cc(N3CCNCC3)c(F)cc2c1=O [CIPROFLOXACIN]						0.25 (≈ 0.754 µM)	
OC(Cn1cncn1)(Cn1cncn1)c1ccc(F)cc1F [FLUCONAZOLE]	25 (≈ 81.6 µM)			6.3 (≈ 20.6 µM)	6.3 (≈ 20.6 µM)		25 (≈ 81.6 µM)
Nc1nc(=O)[nH]cc1F [FLUCYTOSINE]	6.3 (≈ 48.8 µM)			6.3 (≈ 48.8 µM)	6.3 (≈ 48.8 µM)		25 (≈ 194 µM)
COc1c(N2C[C@@H]3CCCN[C@@H]3C2)c(F)cc2c(=O)c(C(=O)O)cn(C3CC3)c12 [MOXIFLOXACIN]		0.015 (≈ 0.0374 µM)				0.06 (≈ 0.149 µM)	
CO[C@H]1/C=C/O[C@@]2(C)Oc3c(C)c(O)c4c(O)c(c(/C=N/N5CCN(C)CC5)c(O)c4c3C2=O)NC(=O)/C(C)=C\C=C\[C@H](C)[C@H](O)[C@@H](C)[C@@H](O)[C@@H](C)[C@H](OC(C)=O)[C@@H]1C [RIFAMPIN]			0.125 (≈ 0.152 µM)				
